Active and inactive are the calls of the source. The calls are words filed in the database; no cut-off is given here.
How the values were obtained:
MCF-10A-neoT [1] = test: Antiinvasive activity against human MCF10AneoT cells at 5 uM incubated for 1 hr measured every 15 mins for 72 hrs by real time xCELLigence assay relative to control; format: functional
Summary of the method: (§1)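 MCF-10A neoT cells (3 × 10⁴) seeded on Matrigel-coated (1 mg/mL) upper compartments of CIM-plates. Compound or DMSO (0.05%) added to growth medium in both upper and lower compartments. Invasion followed by impedance (cell index) for 72 h. Slopes (1/h) between 4 and 14 h converted to percentage invasion versus DMSO. Means of n = 2, each run in triplicate.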

Cathepsin B [2] = target: T1, Cathepsin B (Homo sapiens, UniProt P07858); test: Competitive inhibition of recombinant human cathepsin B endopeptidase activity assessed as inhibitory constant for enzyme-inhibitor complex using Z-Arg-Arg-AMC as substrate in presence of pH 4.5 acetate buffer by fluorescence assay; settings: read-out: Ki
Summary of the method: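 Recombinant cathepsin B endopeptidase activity assayed with the small substrate Z-Arg-Arg-AMC at pH 4.5. Acidic conditions chosen to shift the enzyme toward the closed (exopeptidase) conformation. Ki reported.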

Procathepsin L [3] = target: T2, Procathepsin L (Homo sapiens, UniProt P07711); test: Non-competitive inhibition of recombinant human cathepsin L expressed in Escherichia coli assessed as inhibitory constant for enzyme-inhibitor complex using Z-FR-AMC as substrate in presence of pH 6 phosphate buffer by fluorescence assay
T2 sequence (P07711 whole entry): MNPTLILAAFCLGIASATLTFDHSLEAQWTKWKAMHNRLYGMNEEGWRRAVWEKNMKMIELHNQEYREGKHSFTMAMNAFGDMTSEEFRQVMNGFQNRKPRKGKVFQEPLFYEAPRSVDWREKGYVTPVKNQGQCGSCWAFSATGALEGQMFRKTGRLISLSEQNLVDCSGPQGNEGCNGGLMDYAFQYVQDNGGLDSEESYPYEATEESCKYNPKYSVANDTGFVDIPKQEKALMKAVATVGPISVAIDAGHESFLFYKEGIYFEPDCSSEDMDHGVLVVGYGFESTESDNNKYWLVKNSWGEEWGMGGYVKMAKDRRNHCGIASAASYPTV

Cathepsin B [4] = target: T1, Cathepsin B; test: Mixed inhibition of recombinant human cathepsin B exopeptidase activity assessed as inhibitory constant for enzyme-substrate-inhibitor complex using Abz-Gly-Ile-Val-Arg-Ala-Lys(Dnp)-OH as substrate in presence of pH 5 acetate buffer by fluorescence assay
Cathepsin B [5] = target: T1, Cathepsin B; test: Uncompetitive inhibition of recombinant human cathepsin B endopeptidase activity assessed as inhibitory constant for enzyme-substrate-inhibitor complex using Z-Arg-Arg-AMC as substrate in presence of pH 6 phosphate buffer by fluorescence assay
Cathepsin B [6] = target: T1, Cathepsin B; test: Inhibition of cathepsin B in human MCF-10A neoT cells assessed as proteolysis of extracellular membrane by measuring decrease in extracellular degradation of DQ-collagen 4 at 5 uM incubated for 6 hrs measured for 2 hrs by fluorescence based spectrofluorimetric assay relative to control; format: cell-based
Summary of the method: (§2)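 MCF-10A neoT cells (5 × 10⁴) incubated with DQ-collagen IV in the presence of compound or DMSO. Extracellular degradation product read by spectrofluorimetry. Mean of n = 3, six replicates per experiment.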

Cathepsin B [7] = target: T1, Cathepsin B; test: Mixed inhibition of recombinant human cathepsin B exopeptidase activity assessed as inhibitory constant for enzyme-inhibitor complex using Abz-Gly-Ile-Val-Arg-Ala-Lys(Dnp)-OH as substrate in presence of pH 5 acetate buffer by fluorescence assay
Procathepsin L [8] = target: T2, Procathepsin L; test: Non-competitive inhibition of recombinant human cathepsin L expressed in Escherichia coli assessed as inhibitory constant for enzyme-substrate-inhibitor complex using Z-FR-AMC as substrate in presence of pH 6 phosphate buffer by fluorescence assay
MCF-10A-neoT [9] = test: Cytotoxicity against human MCF10AneoT cells assessed as decrease in cell viability after 72 hrs by MTS assay; format: cell-based
U-87 MG [10] = test: Cytotoxicity against human U87MG cells assessed as decrease in cell viability after 72 hrs by MTS assay; format: cell-based; settings: u-87mg atcc
Pro-cathepsin H [11] = target: T3, Pro-cathepsin H (Homo sapiens, UniProt P09668); test: Uncompetitive inhibition of human liver cathepsin H assessed as inhibitory constant for enzyme-substrate-inhibitor complex using R-AMC as substrate in presence of pH 6 phosphate buffer by fluorescence assay
T3 sequence (P09668 whole entry): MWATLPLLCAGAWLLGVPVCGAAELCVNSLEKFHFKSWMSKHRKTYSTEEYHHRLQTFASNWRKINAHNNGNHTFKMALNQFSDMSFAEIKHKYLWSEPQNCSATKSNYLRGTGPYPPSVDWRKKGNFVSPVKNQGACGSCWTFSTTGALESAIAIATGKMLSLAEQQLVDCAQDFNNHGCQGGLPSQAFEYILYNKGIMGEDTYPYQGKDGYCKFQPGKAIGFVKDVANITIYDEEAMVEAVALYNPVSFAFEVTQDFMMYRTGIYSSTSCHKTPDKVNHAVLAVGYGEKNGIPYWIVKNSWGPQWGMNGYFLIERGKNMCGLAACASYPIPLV

Cathepsin B [12] = target: T1, Cathepsin B; test: (§3) Inhibition of cathepsin B in human MCF-10A neoT cells assessed as proteolysis of extracellular membrane by measuring decrease in intracellular degradation of DQ-collagen 4 at 50 uM incubated for 2 hrs followed by DQ-collagen addition measured for 2 hrs by propidium iodide staining based flow cytometry relative to control; format: cell-based
Summary of the method: (§4)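 MCF-10A neoT cells (6 × 10⁴) treated with compound or DMSO. Intracellular DQ-collagen IV degradation measured by flow cytometry, with unlabeled cells as background. Reduction expressed versus DMSO. Mean of n = 3, run in duplicate.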

Cathepsin B [13] = target: T1, Cathepsin B; test: Non-competitive inhibition of recombinant human cathepsin B exopeptidase activity assessed as inhibitory constant for enzyme-inhibitor complex using Abz-Gly-Ile-Val-Arg-Ala-Lys(Dnp)-OH as substrate in presence of pH 5 acetate buffer by fluorescence assay
Cathepsin B [14] = target: T1, Cathepsin B; test: Competitive inhibition of recombinant human cathepsin B endopeptidase activity assessed as inhibitory constant for enzyme-inhibitor complex using Z-Arg-Arg-AMC as substrate in presence of pH 6 phosphate buffer by fluorescence assay
Cathepsin B [15] = target: T1, Cathepsin B; test: Non-competitive inhibition of recombinant human cathepsin B exopeptidase activity assessed as inhibitory constant for enzyme-substrate-inhibitor complex using Abz-Gly-Ile-Val-Arg-Ala-Lys(Dnp)-OH as substrate in presence of pH 5 acetate buffer by fluorescence assay
Cathepsin B [16] = target: T1, Cathepsin B; test: Non-competitive inhibition of recombinant human cathepsin B endopeptidase activity assessed as inhibitory constant for enzyme-substrate-inhibitor complex using Z-Arg-Arg-AMC as substrate in presence of pH 6 phosphate buffer by fluorescence assay
Cathepsin B [17] = target: T1, Cathepsin B; test: Competitive inhibition of recombinant human cathepsin B exopeptidase activity assessed as inhibitory constant for enzyme-inhibitor complex using Abz-Gly-Ile-Val-Arg-Ala-Lys(Dnp)-OH as substrate in presence of pH 5 acetate buffer by fluorescence assay
Cathepsin B [18] = target: T1, Cathepsin B; test: Non-competitive inhibition of recombinant human cathepsin B endopeptidase activity assessed as inhibitory constant for enzyme-inhibitor complex using Z-Arg-Arg-AMC as substrate in presence of pH 6 phosphate buffer by fluorescence assay
MCF-10A-neoT [19] = test: Antiinvasive activity against human MCF10AneoT cells at 1.25 uM incubated for 1 hr measured every 15 mins for 72 hrs by real time xCELLigence assay relative to control; format: functional; summary of the method: as §1
Cathepsin B [20] = target: T1, Cathepsin B; test: Inhibition of cathepsin B in human MCF-10A neoT cells assessed as proteolysis of extracellular membrane by measuring decrease in extracellular degradation of DQ-collagen 4 at 1.25 uM incubated for 6 hrs measured for 2 hrs by fluorescence based spectrofluorimetric assay relative to control; format: cell-based; summary of the method: as §2
Cathepsin B [21] = target: T1, Cathepsin B; test: as §3, with “12.5” for “50”; format: cell-based; summary of the method: as §4
Procathepsin L [22] = target: T2, Procathepsin L; test: Competitive inhibition of recombinant human cathepsin L expressed in Escherichia coli assessed as inhibitory constant for enzyme-inhibitor complex using Z-FR-AMC as substrate in presence of pH 6 phosphate buffer by fluorescence assay
Cathepsin B [23] = target: T1, Cathepsin B; test: Uncompetitive inhibition of recombinant human cathepsin B exopeptidase activity assessed as inhibitory constant for enzyme-substrate-inhibitor complex using Abz-Gly-Ile-Val-Arg-Ala-Lys(Dnp)-OH as substrate in presence of pH 5 acetate buffer by fluorescence assay
U-87 MG [24] = test: Growth inhibition of human U87MG tumor spheroids at 1.25 uM measured up to 3 days by light microscopy; format: functional, cell-based; settings: U-87MG ATCC
Summary of the method: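 U-87 MG multicellular spheroids formed by hanging drop and implanted in Matrigel with compound. Spheroid dimensions measured for up to three days and volume calculated. Means of n = 2.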

Pro-cathepsin H [25] = target: T3, Pro-cathepsin H; test: Competitive inhibition of human liver cathepsin H assessed as inhibitory constant for enzyme-inhibitor complex using R-AMC as substrate in presence of pH 6 phosphate buffer by fluorescence assay
Cathepsin B [26] = target: T1, Cathepsin B; test: Inhibition of recombinant human cathepsin B endopeptidase activity assessed as inhibitory constant for enzyme-inhibitor complex using Z-Arg-Arg-AMC as substrate in presence of pH 6 phosphate buffer by fluorescence assay

Structure (SMILES): N#CCNC(=O)c1cc([N+](=O)[O-])c2cccnc2c1O
- Activity (MCF-10A-neoT [1]): 20%
- Ki (Cathepsin B [2]): 206 µM
- Ki (Procathepsin L [3]): 155 µM
- Ki (Cathepsin B [4]): 30 µM
- Ki (Cathepsin B [5]): 67 µM
- inhibition (Cathepsin B [6]): Active
- Ki (Cathepsin B [7]): 128 µM
- Ki (Procathepsin L [8]): 155 µM
- Activity (MCF-10A-neoT [9]): Non-Toxic
- Activity (U-87 MG [10]): Non-Toxic
- Ki (Pro-cathepsin H [11]): 462 µM
- inhibition (Cathepsin B [12]): 60%

Structure (SMILES): N#CCNC(=O)c1ccc([N+](=O)[O-])c2cccnc12
- Ki (Cathepsin B [13]): 190 µM
- Ki (Cathepsin B [2]): 294 µM
- Ki (Cathepsin B [14]): 240 µM
- Ki (Cathepsin B [15]): 190 µM

Structure (SMILES): N#CC1(NC(=O)c2cc([N+](=O)[O-])ccc2O)CC1
- Ki (Cathepsin B [16]): 128 µM
- Ki (Cathepsin B [17]): 247 µM
- Ki (Cathepsin B [18]): 247 µM

Structure (SMILES): O=C(NCC1CCN(c2nc3ccccc3o2)CC1)c1cc([N+](=O)[O-])c2cccnc2c1O
- Activity (MCF-10A-neoT [19]): 50%
- inhibition (Cathepsin B [20]): 45%
- inhibition (Cathepsin B [21]): 35%
- Ki (Cathepsin B [2]): 237 µM
- Ki (Procathepsin L [22]): 5 µM
- Ki (Cathepsin B [5]): 8 µM
- Ki (Cathepsin B [23]): 13 µM
- Activity (MCF-10A-neoT [9]): Non-Toxic
- growth inhibition (GI) (U-87 MG [24]): Active
- Ki (Pro-cathepsin H [25]): 108 µM
- Activity (U-87 MG [10]): Non-Toxic
- Ki (Cathepsin B [26]): 8.2 µM
